Publication PMC5621377 (Clinical cancer research : an official journal of the …, 2016)
“Also recorded” adds a separate entry of the source.

Tests used:
[1] = Pharmacokinetics, plasma LC-MS/MS, non-compartmental analysis; assay type: in vivo, human
Method in brief: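 Oral daily dosing at 50–1,200 mg/day. On Cycle 1 Days 1 and 18/21, blood was drawn pre-dose and at 0.5, 1, 2, 4, 6, 8 and 24 h, with further trough days. Parent drug and a metabolite in plasma were measured by validated LC-MS/MS (LLOQ 1.0 ng/mL). Non-compartmental analysis was used. Dose proportionality was fitted as ln(Cmax or AUC0–24) = α + β ln(dose). T1/2,acc came from the accumulation ratio; steady state was judged from troughs.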

[2] = test system: Ki67 and phosphorylated Rb [pRb]; assay: Pharmacodynamic biomarkers by immunohistochemistry in skin and tumor biopsies; assay type: in vivo, human
[3] = test system: Rb+ advanced solid tumors or lymphomas; assay: Clinical activity, radiographic response; assay type: in vivo, human
Method in brief: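 Oral test compound given daily on a 3-weeks-on/1-week-off schedule (50–1,200 mg/day) or a continuous 28-day schedule (600 mg/day). Response was assessed by CT or MRI per RECIST 1.0 for solid tumors or IWG criteria for lymphomas. Scans were done at the end of every second cycle for six cycles, then every third cycle, and at end of treatment. Patients receiving at least one dose were included; analyses were descriptive.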

[4] = ref unpublished data; cited from earlier work

CN(C)C(=O)c1cc2cnc(Nc3ccc(N4CCNCC4)cn3)nc2n1C1CCCC1 [ribociclib]
mean effective half-life based on accumulation ratio (T1/2, acc) ([1]; at the RDE (600 mg/day 3-weeks-on/1-week-off), oral): 32.6 h | dose proportionality of Cmax and AUC ([1]; dose range 50–1,200 mg/day): slightly higher than dose proportional; also recorded: slightly more than proportional to dose | Tmax ([1]; human, plasma, po): 1 to 5 h | steady state reached by ([1]; trough concentrations after repeated daily dosing): ~8 days | post-treatment changes in pRb in tumor samples ([2]; 16 paired tumor biopsies): not significant or consistent | change of Ki67 in tumor biopsies ([2]; 19 paired tumor biopsies, baseline to Day 15 of Cycle 1 or 2): reductions of Ki67 from baseline were observed at higher ribociclib doses | change of pRb in skin samples ([2]; 46 paired skin biopsies): Mean decreases of pRb in skin samples were observed at all dose levels | change of Ki67 in skin biopsies ([2]; 48 paired skin biopsies, baseline to Day 15 of Cycle 2): post-treatment reductions of Ki67 were observed across all dose levels | patients with best response of stable disease ([3]; 132 patients): 43 | stable disease as best overall response by RECIST, patients ([3]; 132 patients): 41 | stable disease as best overall response per IWG, patients ([3]; 132 patients): two | partial response rate ([3]; 132 patients, RECIST): 2.3% | stable disease as best overall response, rate ([3]; RECIST plus IWG, 132 patients): 32.6% | time on therapy ([3]; one patient with teratoma, 400 mg/day 3-weeks-on/1-week-off): 100 weeks | time on therapy ([3]; patient with liposarcoma, 600 mg/day continuous, past cut-off date): 102 weeks | nonclinical toxicity finding, bone marrow [4]: hypocellularity | nonclinical toxicity finding, cardiac [4]: prolongation of the average QTc | nonclinical toxicity finding, lymphoid system [4]: lymphoid depletion | nonclinical toxicity finding, testes [4]: atrophy
